Measured values as given in ChEMBL document CHEMBL1140171, “Synthesis and utilization of chiral alpha-methylated alpha-amino acids with a carboxyalkyl side chain in the design of novel Grb2-SH2 peptide inhibitors free of phosphotyrosine” (J Med Chem, 2008).
pIC50: −log10 of the molar value. Starred links: 1 amine or outer side, 2 acyl side, 3 side chain; linkers in the order of their positions; H or OH if unused. Positions of bridges follow the written chain, without caps; N, C: chain ends. Non-standard residues stand in square brackets, D forms with d. Residues, ends and D or L forms follow the SMILES beside them. *: point of attachment. Cys(CH2CO)(S-oxide,Ss) = O=C([C@H](C[S@+]([O-])CC(=O)[*:3])N[*:1])[*:2]; X1 = O=C(O)CCc1cc(C[C@H](N[*:1])C(=O)[*:2])ccc1O; Tyr(3-NH2) = Nc1cc(C[C@H](N)C(=O)O)ccc1O; X2 = C[C@](CCCC(=O)O)(N[*:1])C(=O)[*:2]; Gla = N[C@@H](CC(C(=O)O)C(=O)O)C(=O)O; Fmoc = O=C(OCC1c2ccccc2-c2ccccc21)*; αMehGlu = C[C@](N)(CCCC(=O)O)C(=O)O; αMeE = C[C@](N)(CCC(=O)O)C(=O)O; Aad = N[C@@H](CCCC(=O)O)C(=O)O; αMeD = C[C@](N)(CC(=O)O)C(=O)O; Ac6c = NC1(C(=O)O)CCCCC1; Ava = NCCCCC(=O)O

Columns and labels:
[1] = target: Growth factor receptor-bound protein 2 (Homo sapiens, UniProt P62993); assay: Binding affinity to recombinant Grb2 SH2 domain by surface plasmon resonance analysis
Sequence of Growth factor receptor-bound protein 2 (P62993 whole entry, the tested form may be a part): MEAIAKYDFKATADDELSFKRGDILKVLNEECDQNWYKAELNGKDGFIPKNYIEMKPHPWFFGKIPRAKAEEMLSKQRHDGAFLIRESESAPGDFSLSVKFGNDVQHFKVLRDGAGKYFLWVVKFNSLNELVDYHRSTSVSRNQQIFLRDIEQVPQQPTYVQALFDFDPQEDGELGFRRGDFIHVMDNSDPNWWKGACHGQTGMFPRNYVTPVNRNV
Procedure, shortened: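 Competition SPR: inhibitor mixed with recombinant Grb2 SH2 protein, with equilibrium binding measured to immobilized biotinyl-DDPS-pY-VNVQ (SHC pTyr317 phosphopeptide) on a streptavidin SA chip. Run in pH 7.4 PBS with 0.01% P-20 surfactant. IC50 is the concentration giving half-maximal competition, as the mean of at least two independent experiments with standard deviation.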

MDA-MB-453 = assay: Antiproliferative activity against human MDA-MB-453 cells expressing erbB-2 after 4 days by WST-8 assay; assay type: functional, cell-based; conditions: MDA-MB-453, 96 h
Procedure, shortened: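 MDA-MB-453 cells (erbB-2 overexpressing) seeded at (3-4) × 10^3 cells/well with a range of inhibitor concentrations, incubated 4 days. WST-8 added to 10% final, 2-3 h at 37 °C, absorbance read at 450 nm. IC50 is the concentration giving 50% growth inhibition, taken against untreated DMSO-control absorbance.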

## CC(C)C[C@@H]1NC(=O)[C@H](CCCC(=O)O)NC(=O)C[S@@+]([O-])C[C@@H](C(N)=O)NC(=O)CCCCNC(=O)[C@H](CC(N)=O)NC(=O)[C@](C)(CCC(=O)O)NC(=O)[C@H](Cc2ccc(O)cc2)NC1=O
[1]
  pIC50: 4.74

## CC(C)C[C@@H]1NC(=O)[C@H](CCCC(=O)O)NC(=O)C[S@@+]([O-])C[C@@H](C(N)=O)NC(=O)CCCCNC(=O)[C@H](CC(N)=O)NC(=O)[C@@](C)(CCC(=O)O)NC(=O)[C@H](Cc2ccc(O)cc2)NC1=O
[1]
  pIC50: 4.52

## C[C@@](CCC(=O)O)(NC(=O)[C@H](Cc1ccc(O)c(CCC(=O)O)c1)NC(=O)OCC1c2ccccc2-c2ccccc21)C(=O)N[C@@H](CC(N)=O)C(N)=O
[1]
  pIC50: 3.77

## CC(C)C[C@@H]1NC(=O)[C@H](CCCC(=O)O)NC(=O)CSC[C@@H](C(N)=O)NC(=O)CCCCNC(=O)[C@H](CC(N)=O)NC(=O)[C@@](C)(CCC(=O)O)NC(=O)[C@H](Cc2ccc(O)cc2)NC1=O
[1]
  pIC50: 4.22

## C[C@@](CCC(=O)O)(NC(=O)[C@@H](N)Cc1ccc(O)c(CCO)c1)C(=O)N[C@@H](CC(N)=O)C(N)=O
[1]
  pIC50: 3.54

## CC(C)C[C@@H]1NC(=O)[C@H](CCCC(=O)O)NC(=O)CSC[C@@H](C(N)=O)NC(=O)CCCCNC(=O)[C@H](CC(N)=O)NC(=O)[C@](C)(CCC(=O)O)NC(=O)[C@H](Cc2ccc(O)cc2)NC1=O
[1]
  pIC50: 4.15

## CC(C)C[C@H](NC(=O)[C@H](CCCC(=O)O)NC(=O)OCC1c2ccccc2-c2ccccc21)C(=O)N[C@@H](Cc1ccc(O)c(N)c1)C(=O)NC1(C(=O)N[C@@H](CC(N)=O)C(N)=O)CCCCC1 (Fmoc-[Aad]L[Tyr(3-NH2)][Ac6c]N-NH2)
[1]
  pIC50: 5.24

## CC(C)C[C@H](NC(=O)[C@H](CCCC(=O)O)NC(=O)OCC1c2ccccc2-c2ccccc21)C(=O)N[C@@H](Cc1ccc(O)c(CCC(=O)O)c1)C(=O)N[C@@](C)(CCC(=O)O)C(=O)N[C@@H](CC(N)=O)C(N)=O (Fmoc-[Aad]L[X1][αMeE]N-NH2)
[1]
  pIC50: 5.25
MDA-MB-453
  pIC50: 4.85

## CC(C)C[C@H](NC(=O)[C@H](CC(C(=O)O)C(=O)O)NC(=O)OCC1c2ccccc2-c2ccccc21)C(=O)N[C@@H](Cc1ccc(O)c(N)c1)C(=O)NC1(C(=O)N[C@@H](CC(N)=O)C(N)=O)CCCCC1 (Fmoc-[Gla]L[Tyr(3-NH2)][Ac6c]N-NH2)
[1]
  pIC50: 5.60
MDA-MB-453
  pIC50: 4.28

## CC(C)C[C@H](NC(=O)[C@H](CC(C(=O)O)C(=O)O)NC(=O)OCC1c2ccccc2-c2ccccc21)C(=O)N[C@@H](Cc1ccc(O)c(N)c1)C(=O)N[C@@](C)(CCC(=O)O)C(=O)N[C@@H](CC(N)=O)C(N)=O (Fmoc-[Gla]L[Tyr(3-NH2)][αMeE]N-NH2)
[1]
  pIC50: 5.36
MDA-MB-453
  pIC50: 4.26

## CC(C)C[C@H](NC(=O)[C@@](C)(CCCC(=O)O)NC(=O)OCC1c2ccccc2-c2ccccc21)C(=O)N[C@@H](Cc1ccc(O)cc1)C(=O)NC1(C(=O)N[C@@H](CC(N)=O)C(N)=O)CCCCC1 (Fmoc-[X2]LY[Ac6c]N-NH2)
[1]
  pIC50: < 3.00

## CC(C)C[C@H](NC(=O)[C@@](C)(CCCC(=O)O)NC(=O)OCC1c2ccccc2-c2ccccc21)C(=O)N[C@@H](Cc1ccc(O)c(N)c1)C(=O)NC1(C(=O)N[C@@H](CC(N)=O)C(N)=O)CCCCC1 (Fmoc-[X2]L[Tyr(3-NH2)][Ac6c]N-NH2)
[1]
  pIC50: 3.15

## CC(C)C[C@H](NC(=O)[C@](C)(CCCC(=O)O)NC(=O)OCC1c2ccccc2-c2ccccc21)C(=O)N[C@@H](Cc1ccc(O)cc1)C(=O)NC1(C(=O)N[C@@H](CC(N)=O)C(N)=O)CCCCC1 (Fmoc-[αMehGlu]LY[Ac6c]N-NH2)
[1]
  pIC50: 3.93

## CC(C)C[C@H](NC(=O)[C@](C)(CCCC(=O)O)NC(=O)OCC1c2ccccc2-c2ccccc21)C(=O)N[C@@H](Cc1ccc(O)c(N)c1)C(=O)NC1(C(=O)N[C@@H](CC(N)=O)C(N)=O)CCCCC1 (Fmoc-[αMehGlu]L[Tyr(3-NH2)][Ac6c]N-NH2)
[1]
  pIC50: 5.41
MDA-MB-453
  pIC50: 4.54

## CC(C)C[C@H](NC(=O)[C@@H](N)CC(C(=O)O)C(=O)O)C(=O)N[C@@H](Cc1ccc(O)c(N)c1)C(=O)N[C@@](C)(CCC(=O)O)C(=O)N[C@@H](CC(N)=O)C(N)=O (H-[Gla]L[Tyr(3-NH2)][αMeE]N-NH2)
[1]
  pIC50: 4.72

## CC(C)C[C@@H]1NC(=O)[C@H](CCCC(=O)O)NC(=O)C[S@@+]([O-])C[C@@H](C(N)=O)NC(=O)CCCCNC(=O)[C@H](CC(N)=O)NC(=O)C2(CCCCC2)NC(=O)[C@H](Cc2ccc(O)cc2)NC1=O ([Aad]LY[Ac6c]N[Ava][Cys(CH2CO)(S-oxide,Ss)]-NH2; lactam N-7)
[1]
  pIC50: 4.11

## CC(C)C[C@@H]1NC(=O)[C@H](CCCC(=O)O)NC(=O)C[S@@+]([O-])C[C@@H](C(N)=O)NC(=O)CCCCNC(=O)[C@H](CC(N)=O)NC(=O)[C@](C)(CC(=O)O)NC(=O)[C@H](Cc2ccc(O)cc2)NC1=O ([Aad]LY[αMeD]N[Ava][Cys(CH2CO)(S-oxide,Ss)]-NH2; lactam N-7)
[1]
  pIC50: 4.52

## CC(C)C[C@@H]1NC(=O)[C@H](CCCC(=O)O)NC(=O)C[S@@+]([O-])C[C@@H](C(N)=O)NC(=O)CCCCNC(=O)[C@H](CC(N)=O)NC(=O)[C@](C)(CCCC(=O)O)NC(=O)[C@H](Cc2ccc(O)cc2)NC1=O ([Aad]LY[αMehGlu]N[Ava][Cys(CH2CO)(S-oxide,Ss)]-NH2; lactam N-7)
[1]
  pIC50: 4.77

## CC(C)C[C@@H]1NC(=O)[C@H](CCCC(=O)O)NC(=O)C[S@@+]([O-])C[C@@H](C(N)=O)NC(=O)CCCCNC(=O)[C@H](CC(N)=O)NC(=O)[C@](C)(CCC(=O)O)NC(=O)[C@H](Cc2ccc(O)c(N)c2)NC1=O ([Aad]L[Tyr(3-NH2)][αMeE]N[Ava][Cys(CH2CO)(S-oxide,Ss)]-NH2; lactam N-7)
[1]
  pIC50: 5.09

## CC(C)C[C@@H]1NC(=O)[C@H](CC(C(=O)O)C(=O)O)NC(=O)C[S@@+]([O-])C[C@@H](C(N)=O)NC(=O)CCCCNC(=O)[C@H](CC(N)=O)NC(=O)[C@](C)(CCCC(=O)O)NC(=O)[C@H](Cc2ccc(O)c(N)c2)NC1=O ([Gla]L[Tyr(3-NH2)][αMehGlu]N[Ava][Cys(CH2CO)(S-oxide,Ss)]-NH2; lactam N-7)
[1]
  pIC50: 5.94
MDA-MB-453
  pIC50: 4.92

## CC(C)C[C@@H]1NC(=O)[C@H](CCCC(=O)O)NC(=O)CSC[C@@H](C(N)=O)NC(=O)CCCCNC(=O)[C@H](CC(N)=O)NC(=O)[C@](C)(CC(=O)O)NC(=O)[C@H](Cc2ccc(O)cc2)NC1=O ({CH2CO}-[Aad]LY[αMeD]N[Ava]C-NH2; thioether N-7)
[1]
  pIC50: 3.97

## CC(C)C[C@@H]1NC(=O)[C@H](CCCC(=O)O)NC(=O)CSC[C@@H](C(N)=O)NC(=O)CCCCNC(=O)[C@H](CC(N)=O)NC(=O)[C@](C)(CCCC(=O)O)NC(=O)[C@H](Cc2ccc(O)cc2)NC1=O ({CH2CO}-[Aad]LY[αMehGlu]N[Ava]C-NH2; thioether N-7)
[1]
  pIC50: 4.22

## CC(C)C[C@@H]1NC(=O)[C@H](CCCC(=O)O)NC(=O)CSC[C@@H](C(N)=O)NC(=O)CCCCNC(=O)[C@H](CC(N)=O)NC(=O)[C@](C)(CCC(=O)O)NC(=O)[C@H](Cc2ccc(O)c(N)c2)NC1=O ({CH2CO}-[Aad]L[Tyr(3-NH2)][αMeE]N[Ava]C-NH2; thioether N-7)
[1]
  pIC50: 4.77

## CC(C)C[C@@H]1NC(=O)[C@H](CC(C(=O)O)C(=O)O)NC(=O)CSC[C@@H](C(N)=O)NC(=O)CCCCNC(=O)[C@H](CC(N)=O)NC(=O)[C@](C)(CCCC(=O)O)NC(=O)[C@H](Cc2ccc(O)c(N)c2)NC1=O ({CH2CO}-[Gla]L[Tyr(3-NH2)][αMehGlu]N[Ava]C-NH2; thioether N-7)
[1]
  pIC50: 5.02
